The values below come from paper PMC4887080 (Journal of nuclear medicine : official publication, Society …, 2016).

Series [1] relates to VLA-4-positive 5TGM1-GFP murine myeloma cells. Kind of series: Flow cytometry binding of LLP2A-Cy5 to 5TGM1-GFP cells. The format is cell-based, mouse. The note with it: coincubated at similar concentrations, P < 0.05. For orientation: A flow cytometer gives signals particle by particle.
The test system of series [2] is human MM cell lines H929, RPMI-8226, OPM2. Briefly: Flow cytometry binding of LLP2A-Cy5 to human MM cell lines. The format is cell-based.
The nature of series [3]: Human radiation dose estimates extrapolated from mouse biodistribution. The format is in vivo, BALB/c mice, scaled to adult human male model. A digest of the protocol:
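64Cu tracer biodistribution in normal BALB/c mice given 0.78 MBq. Organs were collected at 1, 2, 4, 12, 24 and 48 h, and %ID/g was decay-corrected. A final group was housed in metabolic cages to collect urine and feces. Organ residence times (2-h void; 1-h void scenario also run) were scaled to human organ weight for the adult male model. Maximum injection assumes a 50 mGy bladder-wall limit. Mean ± SD.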

Series [4] is classed as in vivo, BALB/c mice. The gist of the method:
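BALB/c mice received 0.78 MBq of 64Cu tracer, with sampling at 1, 2, 4, 12, 24 and 48 h. The last group was kept in metabolic cages to collect excreted urine and feces. Time–activity curves for urine excretion and blood clearance were built as percentage injected activity. Urine residence time used a 1-h void assumption.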

Series [5] deals with T1, VLA-4 (Mus musculus, UniProt P09055+Q00651). The format is in vivo, KaLwRij mouse.
T1 sequence (Q00651 40-1039 limits assumed): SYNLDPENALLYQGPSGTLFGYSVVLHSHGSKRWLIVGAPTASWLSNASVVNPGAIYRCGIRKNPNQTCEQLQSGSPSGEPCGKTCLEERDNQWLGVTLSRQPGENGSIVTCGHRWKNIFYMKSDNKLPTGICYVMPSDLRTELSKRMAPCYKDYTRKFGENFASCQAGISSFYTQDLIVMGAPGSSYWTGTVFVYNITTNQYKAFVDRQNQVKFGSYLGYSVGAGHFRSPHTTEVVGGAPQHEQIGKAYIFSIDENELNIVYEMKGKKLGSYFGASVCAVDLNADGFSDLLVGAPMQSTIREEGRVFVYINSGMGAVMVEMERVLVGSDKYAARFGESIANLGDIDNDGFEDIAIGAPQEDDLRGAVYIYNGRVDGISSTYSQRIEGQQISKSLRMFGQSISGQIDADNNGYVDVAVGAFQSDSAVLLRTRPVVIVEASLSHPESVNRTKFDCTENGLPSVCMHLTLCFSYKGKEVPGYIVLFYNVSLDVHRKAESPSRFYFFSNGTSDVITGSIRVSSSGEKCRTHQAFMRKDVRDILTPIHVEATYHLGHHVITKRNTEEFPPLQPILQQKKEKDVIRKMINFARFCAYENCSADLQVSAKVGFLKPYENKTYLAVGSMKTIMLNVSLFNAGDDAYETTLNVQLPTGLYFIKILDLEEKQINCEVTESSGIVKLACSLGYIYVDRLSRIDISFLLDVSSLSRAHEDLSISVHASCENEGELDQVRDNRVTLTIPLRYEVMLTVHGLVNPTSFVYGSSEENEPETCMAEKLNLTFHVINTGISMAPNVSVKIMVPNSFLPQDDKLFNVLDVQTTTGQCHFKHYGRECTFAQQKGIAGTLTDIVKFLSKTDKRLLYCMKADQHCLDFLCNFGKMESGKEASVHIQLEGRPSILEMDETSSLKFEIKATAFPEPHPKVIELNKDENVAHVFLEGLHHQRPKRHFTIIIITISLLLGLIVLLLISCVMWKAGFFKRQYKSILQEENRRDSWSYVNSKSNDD
T1 sequence (P09055 21-798): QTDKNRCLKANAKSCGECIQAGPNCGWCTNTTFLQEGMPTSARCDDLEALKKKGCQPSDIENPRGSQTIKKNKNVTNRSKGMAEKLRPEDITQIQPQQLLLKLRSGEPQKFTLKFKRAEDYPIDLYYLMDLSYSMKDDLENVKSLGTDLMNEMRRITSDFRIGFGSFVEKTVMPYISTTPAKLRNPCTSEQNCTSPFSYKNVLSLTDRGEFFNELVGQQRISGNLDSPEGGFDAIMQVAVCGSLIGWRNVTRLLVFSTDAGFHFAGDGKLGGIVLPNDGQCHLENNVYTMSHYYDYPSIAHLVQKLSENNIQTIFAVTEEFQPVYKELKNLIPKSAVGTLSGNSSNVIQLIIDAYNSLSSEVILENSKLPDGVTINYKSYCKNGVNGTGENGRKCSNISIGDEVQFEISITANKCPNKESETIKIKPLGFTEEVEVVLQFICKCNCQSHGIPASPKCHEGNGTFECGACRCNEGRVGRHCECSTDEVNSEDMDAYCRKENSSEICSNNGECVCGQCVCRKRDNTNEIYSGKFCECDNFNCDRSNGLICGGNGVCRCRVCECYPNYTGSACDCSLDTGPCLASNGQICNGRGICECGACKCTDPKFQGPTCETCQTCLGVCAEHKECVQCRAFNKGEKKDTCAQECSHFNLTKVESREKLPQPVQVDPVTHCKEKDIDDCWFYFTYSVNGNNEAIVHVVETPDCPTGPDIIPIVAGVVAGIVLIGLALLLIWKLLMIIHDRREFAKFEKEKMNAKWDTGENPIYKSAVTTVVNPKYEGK
The target of series [6] is T1, VLA-4. Kind of series: PET uptake in tumor-free α4 -/- mice vs wild-type KaLwRij mice. To be noted: tumor-free α4 -/- mice compared with age-matched wild-type KaLwRij mice. The format is in vivo.

Consider `CCOCc1cc(OC)c(-c2ccc(C[C@H](NC(=O)c3c(F)cccc3F)C(=O)O)cc2)c(OC)c1` [firategrast], for which, in series [1], the “Effect of competitor on LLP2A-Cy5 cell binding” value was “competitively inhibited”.
For `Cc1ccccc1NC(=O)Nc1ccc(CC(=O)N(C)[C@@H](CC(C)C)C(=O)NCC[C@H](NC(=O)[C@@H]2CCCN2S(=O)(=O)c2cc(Cl)cc(Cl)c2)C(=O)O)cc1` [BIO5192], in series [2], the “Effect on LLP2A-Cy5 cell binding” value is listed as “blocked”.
On to “^64Cu-CB-TE1A1P-PEG4-LLP2A [^64Cu-LLP2A]”, for which, in series [3] (1-h bladder-voiding interval), the Bladder dose was 0.094 mGy/MBq and the Red marrow dose is 0.005 mGy/MBq. Moreover, the “Human radiation dose estimate, urinary bladder wall (dose-limiting organ)” value in series [3] (as stated in abstract and discussion, void interval not stated) is 0.200 mGy/MBq. In series [3] (as stated in abstract, void interval not stated), the “Human radiation dose estimate, red marrow” value is 0.006 mGy/MBq. In addition, the Maximum injection in series [3] (assuming maximum permissible dose of 50 mGy to the bladder wall) is 532 MBq. Also, in series [4] (1-h void assumption), the “Urine excreted, expressed as residence time” value amounted to 14.01 h. Moreover, the “Blood clearance half-life, fast component” value in series [4] (dual-exponential fit of blood time-activity curve, mice) turned out to be 6 min. Moreover, the “Residence time from area under the curve of urine data” value in series [4] (urine collected in metabolic cages) is 14.46 h. The “Tumor uptake when coinjected with blocker” value at VLA-4 [5] (coinjected with a 200-fold excess of cold-LLP2A) was “reduced to the background levels”. At VLA-4 [5] (subcutaneous 5TGM1-GFP model, i.v. injection of 0.48 MBq, PET at 24 h), the Tumor uptake result is listed as “excellent tumor uptake”. For the same compound, on VLA-4 [6], the “Uptake in the spleen of α4 -/- mice” value is “negligible uptake”.
